# Measurements from ChEMBL document CHEMBL6103596, “Design, Synthesis, and Biological Evaluation of BODIPY-Caged Resiquimod as a Dual-Acting Phototherapeutic” (J Med Chem, 2025).
# Active and inactive are the calls of the source. The calls are words filed in the database; no cut-off is given here.
# Legend:
# [1] = test system: AD293; test: Effect on morphological changes in human AD293 cells at 10 uM; assay type: functional, cell-based
# Summary of the method: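 AD293 cells treated with 10 μM compound, followed by LED irradiation or kept unirradiated, then morphology examined by microscopy.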
# [2] = Phototoxicity in human HaCaT cells assessed as cell viability at 10 uM under 530 ot 650nm 30 mW LED light irradiation and measured after 72 hrs by CCK-8 method relative to control; assay type: functional; settings: light or radiation study, read-out: Activity
# Summary of the method: (§1)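 A549, HaCaT and HeLa cells seeded at 2 × 10^3 cells/well in phenol red-free DMEM with 10% FBS. After 24 h, medium replaced with 1% DMSO containing 10 μM compound. After 90 min, one plate kept dark and one exposed to 530 or 650 nm LED (30 mW) for 15 min. Plates incubated 72 h, then CCK-8 read at 450 nm. Viability taken relative to dark control. Triplicates (HaCaT six).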
# [3] = Upregulation of TNF-alpha mRNA expression in mouse RAW264.7 cells assessed as fold change at 100 nM preincubated with NAC followed by compound addition and measured after 30 mins under 650nm LED light irradiation by real-time PCR analysis; assay type: functional; settings: 0.5 h
# Summary of the method: (§2)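 RAW264.7 cells seeded at 0.3 million per 35 mm dish. Next day, pretreated with 10 mM N-acetyl-cysteine for 30 min, then given 100 nM compound and 650 nm LED light for 30 min. Total RNA taken 24 h later and reverse transcribed with random primers. SYBR real-time PCR run for 40 cycles (95/60/72 °C). Quantities calculated by the Ct method. Results given as fold change, means ± SD.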
# [4] = Induction of hydroxyl radical assessed as DMPO-OH radical adduct formation under dark condition measured after 10 mins by ESR spectra analysis; assay type: functional
# Summary of the method: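 ESR spectra recorded with DMPO as spin trap to detect superoxide and/or hydroxyl radical adducts, before and after 10 min irradiation of compound.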
# [5] = Photorelease activity of the compound in aqueous solution at 30 uM under 647 nm 400mW LED light by 1H NMR spectroscopy analysis; assay type: ADME; settings: buffer, time 10-40 min
# [6] = Dark toxicity in human HeLa cells assessed as cell viability at 10 uM under dark condition and measured after 72 hrs by CCK-8 method relative to control; assay type: cell-based; settings: read-out: Activity; summary of the method: as §1
# [7] = Thermal stability of compound in DMSO-d6 at 37.5 degree C measured after 2 days by 1H NMR spectroscopy analysis relative to control; assay type: physicochemical; settings: 48 h; time 2 day
# Summary of the method: (§3)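 Compound in DMSO-d6 followed by 1H NMR. Degradation taken from the intensity of three signals (one resiquimod, one BODIPY, and the linkage NH), each relative to the DMSO-d6 internal standard, and the three averaged.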
# [8] = Phototoxicity in human A549 cells assessed as cell viability at 10 uM under 530 ot 650nm 30 mW LED light irradiation and measured after 72 hrs by CCK-8 method relative to control; assay type: functional; settings: A549, light or radiation study, read-out: Activity; summary of the method: as §1
# [9] = Thermal stability of compound in DMSO-d6 at 37.5 degree C measured before 24 hrs by 1H NMR spectroscopy analysis; assay type: physicochemical; summary of the method: as §3
# [10] = Upregulation of iNOS mRNA expression in mouse RAW264.7 cells assessed as fold change at 100 nM preincubated with NAC followed by compound addition and measured after 30 mins under 650nm LED light irradiation by real-time PCR analysis; assay type: functional; settings: 0.5 h; summary of the method: as §2
smiles,measurement,setting,value
CCOCc1nc2c(NC(=O)OCC3=C4C(C)=CC(/C=C/c5ccc(OCCOCCOCCOC)cc5)=[N+]4[B-](C)(C)n4c(/C=C/c5ccc(OCCOCCOCCOC)cc5)cc(C)c43)nc3ccccc3c2n1CC(C)(C)O,Activity,[1],inactive
same,viability at 10 µM,[2],41%
same,fold change (FC),[3],~2
same,Activity,[4],inactive
same,Activity,[5],Time-dependent-effect
same,"viability at 72 h, 10 µM",[6],4%
same,Activity,[7],11%
same,viability at 10 µM,[8],55%
same,Activity,[9],Not_active
same,fold change (FC),[10],~4
